Published values from different studies.
Each line is one published result; the experiments were not run side by side.
Effect on: cell growth or viability

CN[C@@H]1C[C@H]2O[C@@](C)([C@@H]1OC)n1c3ccccc3c3c4c(c5c6ccccc6n2c5c31)C(=O)NC4 — GI50 (U2OS): 26 nM
CCC1(OC(=O)C(C)c2ccc3cc(OC)ccc3c2)C(=O)OCc2c1cc1n(c2=O)Cc2cc3cc4c(cc3nc2-1)OCO4 (stereo not shown) — IC50 (HeLa; MTT): 2180 nM
CC1(C)C=Cc2cc(/C=C/C(=O)N3CCN(c4ccc(O)cc4)CC3)ccc2O1 — viability (rat Primary cortical neuron; MTT; 1 µM; 12 h): 98%
COc1cc2c3c(n(CCCNCCO)c(=O)c2cc1OC)-c1cc2c(cc1C3=O)OCO2 — GI50 (UACC-62; SRB): 30 nM
CC1(C)C=Cc2cc(/C=C/C(=O)Oc3ccccc3)ccc2O1 — viability (rat Primary cortical neuron; MTT; 1 µM; 12 h): 81%
O=C(Cc1ccc2ccccc2c1)N[C@@H](Cc1ccccc1)C(=O)N[C@H](Cc1ccccc1)C(=O)N[C@H](Cc1ccc(OP(=O)(O)O)cc1)C(=O)O — IC50 (HeLa; MTT; 48 h): 500000 nM
C[C@H]1CN(c2ccncc2NC(=O)c2ccc(F)c(-c3c(F)cccc3F)n2)C[C@@H](N)[C@@H]1O — GI50 (KMS-11; thymidine uptake): 123 nM
C[C@H]1CCC/C=C/[C@@H]2C[C@H](O)C[C@H]2[C@H](O)/C=C/C(=O)O1 — EC50 (HeLa; ATP luminescence): 40 nM
C[S@@+]([O-])CCCCN=C=S — IC50 (Hepa-1c1c7; crystal violet; 48 h): 16700 nM
COc1ccc(NC(=O)CC(Nc2ccc(OC)cc2)c2ccc3c(c2)C=CC(C)(C)O3)cc1 (stereo not shown) — viability (rat Primary cortical neuron; MTT; 1 µM; 12 h): > 80%
